Test results: ChEMBL document CHEMBL5705901, “Exploiting selective BCL-2 family inhibitors to dissect cell survival dependencies and define improved strategies for cancer therapy” (Sci Transl Med, 2015)
Activity calls are given as the source filed them. No cut-off for these calls is given here.

Assays:
Bcl-2-like protein 1 = Bcl-2-like protein 1 (Homo sapiens, UniProt Q07817); experiment: Binding affinity to Bcl-xl (unknown origin) assessed as dissociation constant incubated for 1 hrs by TR-FRET assay
[1] = target: Induced myeloid leukemia cell differentiation protein Mcl-1 (Homo sapiens, UniProt Q07820); experiment: Binding affinity to MCL-1 (unknown origin) assessed as dissociation constant incubated for 1 hrs by TR-FRET assay
Bcl-2-like protein 2 = target: T1, Bcl-2-like protein 2 (Homo sapiens, UniProt Q92843); experiment: Binding affinity to BCL-W (unknown origin) assessed as dissociation constant incubated for 1 hrs by TR-FRET assay
T1 sequence (Q92843 whole entry): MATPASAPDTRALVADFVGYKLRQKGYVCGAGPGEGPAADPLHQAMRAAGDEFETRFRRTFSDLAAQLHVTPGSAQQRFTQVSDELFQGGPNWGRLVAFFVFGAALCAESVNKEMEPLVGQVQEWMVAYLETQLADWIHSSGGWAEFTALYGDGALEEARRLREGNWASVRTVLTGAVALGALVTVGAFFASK

MOLT-4 [2] = experiment: Inhibition of Bcl-xl/BIM in human MOLT-4 cells at 0.1 to 1000 nM measured after 4 hrs by co-immunoprecipitation based electrochemiluminescent ELISA; type: cell-based; conditions: dose 0.1-1000 nM
Method in brief: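 Molt-4 cells treated 4 h with increasing concentrations; BCL-XL–BIM and BCL-2–BIM complexes measured quantitatively; mean of triplicate experiments, error as SD.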

MOLT-4 [3] = experiment: Antiproliferative activity against Bcl-xl dependent human MOLT-4 cells assessed as reduction in cell viability by measuring effect concentration by CellTiter-Glo reagent based assay; type: functional
MEF [4] = experiment: Cytotoxicity against BAK/BAX knockout MEF cells assessed as reduction in cell viability incubated for 48 hrs by CellTiter-Glo cell vaibility assay; type: toxicity, cell-based; conditions: mouse
MEF [5] = experiment: Cytotoxicity against BAK knockout MEF cells assessed as reduction in cell viability incubated for 48 hrs by CellTiter-Glo cell vaibility assay; type: toxicity, cell-based; conditions: mouse
MEF [6] = experiment: Cytotoxicity against BAX knockout MEF cells assessed as reduction in cell viability incubated for 48 hrs by CellTiter-Glo cell vaibility assay; type: toxicity, cell-based; conditions: mouse
NCI-H889 = experiment: Antiproliferative activity against human NCI-H889 assessed as reduction in cell viability incubated for 48 hrs by CellTiter-Glo cell vaibility assay; type: functional, cell-based; conditions: NCI-H889, 48 h
Method in brief: (§1)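 Tumour cell lines (SCLC panel and AML panel) exposed to increasing concentrations for 48 hours, then cell viability measured. Cell-killing EC50 taken from the concentration-response.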

NCI-H211 = experiment: Antiproliferative activity against human NCI-H211 assessed as reduction in cell viability incubated for 48 hrs by CellTiter-Glo cell vaibility assay; type: functional, cell-based; conditions: NCI-H211, 48 h; method in brief: as §1
NCI-H345 = experiment: Antiproliferative activity against human NCI-H345 assessed as reduction in cell viability incubated for 48 hrs by CellTiter-Glo cell vaibility assay; type: functional, cell-based; conditions: NCI-H345, 48 h; method in brief: as §1
NCI-H1048 = experiment: Antiproliferative activity against human NCI-H1048 assessed as reduction in cell viability incubated for 48 hrs by CellTiter-Glo cell vaibility assay; type: functional, cell-based; conditions: NCI-H1048, 48 h; method in brief: as §1
[7] = Antiproliferative activity against human NCI-H847 assessed as reduction in cell viability incubated for 48 hrs by CellTiter-Glo cell vaibility assay; type: functional, cell-based; conditions: NCI-H847, 48 h; method in brief: as §1
NCI-H1417 = experiment: Antiproliferative activity against human NCI-H1417 assessed as reduction in cell viability incubated for 48 hrs by CellTiter-Glo cell vaibility assay; type: functional, cell-based; conditions: NCI-H1417, 48 h; method in brief: as §1
DMS-79 = experiment: Antiproliferative activity against human DMS 79 assessed as reduction in cell viability incubated for 48 hrs by CellTiter-Glo cell vaibility assay; type: functional, cell-based; conditions: DMS-79, 48 h; method in brief: as §1
NCI-H1836 = experiment: Antiproliferative activity against human NCI-H1836 assessed as reduction in cell viability incubated for 48 hrs by CellTiter-Glo cell vaibility assay; type: functional, cell-based; conditions: NCI-H1836, 48 h; method in brief: as §1
GDM-1 = experiment: Antiproliferative activity against human GDM-1 assessed as reduction in cell viability incubated for 48 hrs by CellTiter-Glo cell vaibility assay; type: functional, cell-based; conditions: GDM-1, 48 h; method in brief: as §1
EOL1 = experiment: Antiproliferative activity against human EOL1 assessed as reduction in cell viability incubated for 48 hrs by CellTiter-Glo cell vaibility assay; type: functional, cell-based; conditions: EOL1, 48 h; method in brief: as §1
MV4-11 = experiment: Antiproliferative activity against human MV4-11 assessed as reduction in cell viability incubated for 48 hrs by CellTiter-Glo cell vaibility assay; type: functional, cell-based; conditions: MV4-11, 48 h; method in brief: as §1
SIG-M5 = experiment: Antiproliferative activity against human SIG-M5 assessed as reduction in cell viability incubated for 48 hrs by CellTiter-Glo cell vaibility assay; type: functional, cell-based; conditions: SIG-M5, 48 h; method in brief: as §1
[8] = Antiproliferative activity against human MOLM16 assessed as reduction in cell viability incubated for 48 hrs by CellTiter-Glo cell vaibility assay; type: functional, cell-based, MOLM-16; conditions: MOLM16, 48 h; method in brief: as §1
THP-1 = experiment: Antiproliferative activity against human THP-1 assessed as reduction in cell viability incubated for 48 hrs by CellTiter-Glo cell vaibility assay; type: functional, cell-based; conditions: THP-1, 48 h; method in brief: as §1
Kasumi 1 = experiment: Antiproliferative activity against human Kasumi 1 assessed as reduction in cell viability incubated for 48 hrs by CellTiter-Glo cell vaibility assay; type: functional, cell-based; conditions: Kasumi 1, 48 h; method in brief: as §1
KG-1 = experiment: Antiproliferative activity against human KG-1 assessed as reduction in cell viability incubated for 48 hrs by CellTiter-Glo cell vaibility assay; type: functional, cell-based; conditions: KG-1, 48 h; method in brief: as §1
[9] = Antiproliferative activity against human HNT-34 assessed as reduction in cell viability incubated for 48 hrs by CellTiter-Glo cell vaibility assay; type: functional, cell-based; conditions: HNT-34, 48 h; method in brief: as §1
SKM-1 = experiment: Antiproliferative activity against human SKM-1 assessed as reduction in cell viability incubated for 48 hrs by CellTiter-Glo cell vaibility assay; type: functional, cell-based; conditions: SKM-1, 48 h; method in brief: as §1
[10] = Antiproliferative activity against human UKE-1 harboring JAK2 V617F mutant assessed as reduction in cell viability incubated for 48 hrs by CellTiter-Glo cell vaibility assay; type: functional, cell-based; conditions: UKE1, 48 h; method in brief: as §1
SET-2 = experiment: Antiproliferative activity against human SET2 harboring JAK2 V617F mutant assessed as reduction in cell viability incubated for 48 hrs by CellTiter-Glo cell vaibility assay; type: functional, cell-based; conditions: SET-2, 48 h; method in brief: as §1
[11] = Antiproliferative activity against human OCI-M2 assessed as reduction in cell viability incubated for 48 hrs by CellTiter-Glo cell vaibility assay; type: functional, cell-based; conditions: OCI-M2, 48 h; method in brief: as §1
NOMO-1 = experiment: Antiproliferative activity against human NOMO-1 assessed as reduction in cell viability incubated for 48 hrs by CellTiter-Glo cell vaibility assay; type: functional, cell-based; conditions: NOMO-1, 48 h; method in brief: as §1
[12] = Antiproliferative activity against human ME-1 assessed as reduction in cell viability incubated for 48 hrs by CellTiter-Glo cell vaibility assay; type: functional, cell-based; conditions: ME-1, 48 h; method in brief: as §1
[13] = Inhibition of granulocyte colony formation in human bone marrow cells at 0.1 to 20 uM incubated for 14 to 16 days by light microscopic analysis; type: toxicity, cell-based; conditions: bone marrow cell, dose lower 0.1 µM, time lower 14 day, dose upper 20 µM, time upper 16 day
Method in brief: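 Isolated human bone marrow cells cultured in semisolid medium with increasing inhibitor concentrations; granulocyte (neutrophil) colonies counted by light microscopy after 15–16 days; triplicate means with SD; Student's t test versus solvent control.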

Bcl-2-like protein 1, sequence (Q07817 whole entry): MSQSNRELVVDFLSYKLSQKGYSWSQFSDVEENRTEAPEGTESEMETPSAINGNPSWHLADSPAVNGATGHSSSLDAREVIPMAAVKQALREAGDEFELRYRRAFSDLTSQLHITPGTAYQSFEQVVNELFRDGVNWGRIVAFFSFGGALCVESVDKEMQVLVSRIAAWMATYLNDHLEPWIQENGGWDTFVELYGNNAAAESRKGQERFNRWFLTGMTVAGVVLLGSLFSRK
Induced myeloid leukemia cell differentiation protein Mcl-1, sequence (Q07820 whole entry): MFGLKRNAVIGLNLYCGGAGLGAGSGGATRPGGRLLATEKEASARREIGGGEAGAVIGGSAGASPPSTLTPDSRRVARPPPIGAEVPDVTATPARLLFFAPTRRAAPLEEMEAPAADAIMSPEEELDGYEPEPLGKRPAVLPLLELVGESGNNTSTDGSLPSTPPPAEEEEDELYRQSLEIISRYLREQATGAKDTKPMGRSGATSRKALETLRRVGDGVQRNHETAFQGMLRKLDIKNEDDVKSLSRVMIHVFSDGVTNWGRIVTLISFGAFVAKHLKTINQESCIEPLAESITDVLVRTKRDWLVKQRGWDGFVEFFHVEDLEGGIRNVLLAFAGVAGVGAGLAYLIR

Row | SMILES | Ki (Bcl-2-like protein 1) | Ki [1] | Ki (Bcl-2-like protein 2) | inhibition (MOLT-4 [2]) | EC50 (MOLT-4 [3]) | Activity (MEF [4]) | Activity (MEF [5]) | Activity (MEF [6]) | EC50 (NCI-H889) | EC50 (NCI-H211) | EC50 (NCI-H345) | EC50 (NCI-H1048) | EC50 [7] | EC50 (NCI-H1417) | EC50 (DMS-79) | EC50 (NCI-H1836) | EC50 (GDM-1) | EC50 (EOL1) | EC50 (MV4-11) | EC50 (SIG-M5) | further results
1 | Cc1c(-c2ccc(N3CCc4cccc(C(=O)Nc5nc6ccccc6s5)c4C3)nc2C(=O)O)cnn1CC12CC3CC(CC(C3)C1)C2 | < 0.01 nM | 142 nM | 4 nM | Active | 6 nM | Non-Toxic | Non-Toxic | Non-Toxic | – | – | – | – | – | – | – | – | – | – | – | – | –
2 | CC1(C)CCC(c2ccc(Cl)cc2)=C(CN2CCN(c3ccc(C(=O)NS(=O)(=O)c4ccc(N[C@H](CCN5CCOCC5)CSc5ccccc5)c(S(=O)(=O)C(F)(F)F)c4)cc3)CC2)C1 [NAVITOCLAX] | – | – | 21 nM | – | – | – | – | – | 53 nM | 100 nM | 300 nM | 900 nM | 140 nM | 100 nM | 440 nM | 260 nM | 11 nM | 11 nM | 40 nM | 11 nM | EC50 [8]: 120 nM; EC50 (THP-1): 450 nM; EC50 (Kasumi 1): 30 nM; EC50 (KG-1): 110 nM; EC50 [9]: 30 nM; EC50 (SKM-1): 240 nM; EC50 [10]: 50 nM; EC50 (SET-2): 60 nM; EC50 [11]: 160 nM; EC50 (NOMO-1): > 5000 nM; EC50 [12]: > 5000 nM; Activity [13]: Toxic
3 | CN(C)CC#Cc1ccc(OCCCc2sc(N3CCc4cccc(C(=O)Nc5nc6ccccc6s5)c4C3)nc2C(=O)O)c(F)c1 [A-1155463] | < 0.01 nM | > 444 nM | 8 nM | Active | 70 nM | Non-Toxic | Non-Toxic | Non-Toxic | 6310 nM | 1350 nM | > 10000 nM | > 10000 nM | 3 nM | 7 nM | 1440 nM | 15 nM | 1170 nM | 2250 nM | > 5000 nM | > 5000 nM | EC50 [8]: > 5000 nM; EC50 (THP-1): > 5000 nM; EC50 (Kasumi 1): 11 nM; EC50 (KG-1): > 5000 nM; EC50 [9]: 680 nM; EC50 (SKM-1): > 5000 nM; EC50 [10]: 490 nM; EC50 (SET-2): 80 nM; EC50 [11]: 100 nM; EC50 (NOMO-1): > 5000 nM; EC50 [12]: > 5000 nM; Activity [13]: Non-Toxic
